# ChEMBL document CHEMBL5724801, “EUbOPEN Chemogenomics Library - Multiplex” (2024)
# Where “and” joins values, the source holds several entries; their conditions need not be identical. Equal entries are not always repeated.
# Columns and labels:
# Fibroblast = test: Multiplex assay against human fibroblast; assay type: toxicity, cell-based
# How it was run: (§1)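 On a CQ1 microscope at 37°C and 5% CO2, live cells were imaged after compound addition. They had been stained at seeding with Hoechst33342, BioTracker Green Microtubule Cytoskeleton Dye, MitoTracker Red and Annexin V Alexa Fluor 680. CellPathfinder machine-learning gating assigned cells to Hoechst high-intensity objects or normal cells, normal cells to healthy, pyknosed or fragmented nuclei, and pyknosed cells to mitotic or apoptotic. Tubulin, mitochondrial-mass and membrane-permeability phenotypes are per cents of healthy-nucleus cells.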
# U2OS = test: Multiplex assay against U2OS; assay type: toxicity, cell-based; conditions: human; how it was run: as §1
# [1] = 12 h, 1 µM, compound concentration 1 uM
# [2] = 12 h, 10 µM, compound concentration 10 uM
# [3] = 24 h, 1 µM, compound concentration 1 uM
# [4] = 24 h, 10 µM, compound concentration 10 uM
# [5] = 48 h, 1 µM, compound concentration 1 uM
# [6] = 48 h, 10 µM, compound concentration 10 uM
structure (smiles),measurement,setting,value
O=C(Nc1cc(C(F)(F)F)ccc1N1CCCCC1)c1ccncc1,Population Fragmented Nuclei (%),Fibroblast; [1],13.9% and 8.06%
same,Population Healthy Nuclei (%),Fibroblast; [1],57.22% and 74.41%
same,Population Hoechst High Intensity Objects (%),Fibroblast; [1],0%
same,Population Membrane Permeable-Phenotype (%),Fibroblast; [1],1.87% and 1.91%
same,Population Mitochondria Different-Phenotype (%),Fibroblast; [1],6.54% and 10.83%
same,Population Mitotic Cells (%),Fibroblast; [1],92.59% and 75.68%
same,Population Normal (%),Fibroblast; [1],100%
same,Population Pyknosed Nuclei (%),Fibroblast; [1],28.88% and 17.54%
same,Population Tubulin-Different-Phenotype (%),Fibroblast; [1],13.08% and 22.93%
same,Total Cell Count,Fibroblast; [1],187 and 211
same,Population Apoptotic (%),Fibroblast; [2],17.46% and 11.48%
same,Population Fragmented Nuclei (%),Fibroblast; [2],7.6% and 3.1%
same,Population Healthy Nuclei (%),Fibroblast; [2],55.56% and 69.91%
same,Population Hoechst High Intensity Objects (%),Fibroblast; [2],0%
same,Population Membrane Permeable-Phenotype (%),Fibroblast; [2],9.47% and 6.96%
same,Population Mitochondria Different-Phenotype (%),Fibroblast; [2],26.32% and 21.52%
same,Population Mitotic Cells (%),Fibroblast; [2],82.54% and 88.52%
same,Population Normal (%),Fibroblast; [2],100%
same,Population Pyknosed Nuclei (%),Fibroblast; [2],36.84% and 26.99%
same,Population Tubulin-Different-Phenotype (%),Fibroblast; [2],35.79% and 71.52%
same,Total Cell Count,Fibroblast; [2],171 and 226
same,Population Apoptotic (%),Fibroblast; [3],11.76% and 28.57%
same,Population Fragmented Nuclei (%),Fibroblast; [3],9.18% and 7.73%
same,Population Healthy Nuclei (%),Fibroblast; [3],74.4% and 82.13%
same,Population Hoechst High Intensity Objects (%),Fibroblast; [3],0%
same,Population Membrane Permeable-Phenotype (%),Fibroblast; [3],4.55% and 4.12%
same,Population Mitochondria Different-Phenotype (%),Fibroblast; [3],4.55% and 8.82%
same,Population Mitotic Cells (%),Fibroblast; [3],88.24% and 71.43%
same,Population Normal (%),Fibroblast; [3],100%
same,Population Pyknosed Nuclei (%),Fibroblast; [3],16.43% and 10.14%
same,Population Tubulin-Different-Phenotype (%),Fibroblast; [3],16.23% and 21.76%
same,Total Cell Count,Fibroblast; [3],207
same,Population Apoptotic (%),Fibroblast; [4],20.83% and 16.98%
same,Population Fragmented Nuclei (%),Fibroblast; [4],6.81% and 3.07%
same,Population Healthy Nuclei (%),Fibroblast; [4],68.06% and 73.68%
same,Population Hoechst High Intensity Objects (%),Fibroblast; [4],0%
same,Population Membrane Permeable-Phenotype (%),Fibroblast; [4],5.38% and 5.95%
same,Population Mitochondria Different-Phenotype (%),Fibroblast; [4],30.77% and 20.24%
same,Population Mitotic Cells (%),Fibroblast; [4],79.17% and 83.02%
same,Population Normal (%),Fibroblast; [4],100%
same,Population Pyknosed Nuclei (%),Fibroblast; [4],25.13% and 23.25%
same,Population Tubulin-Different-Phenotype (%),Fibroblast; [4],53.08% and 70.24%
same,Total Cell Count,Fibroblast; [4],191 and 228
same,Population Apoptotic (%),Fibroblast; [5],11.11% and 10%
same,Population Fragmented Nuclei (%),Fibroblast; [5],14.08% and 11%
same,Population Healthy Nuclei (%),Fibroblast; [5],81.69% and 84.21%
same,Population Hoechst High Intensity Objects (%),Fibroblast; [5],0%
same,Population Membrane Permeable-Phenotype (%),Fibroblast; [5],1.72% and 2.84%
same,Population Mitochondria Different-Phenotype (%),Fibroblast; [5],8.62% and 5.11%
same,Population Mitotic Cells (%),Fibroblast; [5],88.89% and 90%
same,Population Normal (%),Fibroblast; [5],100%
same,Population Pyknosed Nuclei (%),Fibroblast; [5],4.23% and 4.78%
same,Total Cell Count,Fibroblast; [5],213 and 209
same,Population Fragmented Nuclei (%),Fibroblast; [6],9.23% and 2.62%
same,Population Healthy Nuclei (%),Fibroblast; [6],81.54% and 82.97%
same,Population Hoechst High Intensity Objects (%),Fibroblast; [6],0%
same,Population Membrane Permeable-Phenotype (%),Fibroblast; [6],0% and 7.37%
same,Population Mitochondria Different-Phenotype (%),Fibroblast; [6],17.61% and 13.68%
same,Population Mitotic Cells (%),Fibroblast; [6],61.11% and 90.91%
same,Population Normal (%),Fibroblast; [6],100%
same,Population Pyknosed Nuclei (%),Fibroblast; [6],9.23% and 14.41%
same,Population Tubulin-Different-Phenotype (%),Fibroblast; [6],31.45% and 73.68%
same,Total Cell Count,Fibroblast; [6],195 and 229
same,Population Apoptotic (%),U2OS; [1],66.67% and 37.5%
same,Population Fragmented Nuclei (%),U2OS; [1],2.62% and 1.94%
same,Population Healthy Nuclei (%),U2OS; [1],90.31% and 82.58%
same,Population Hoechst High Intensity Objects (%),U2OS; [1],0%
same,Population Membrane Permeable-Phenotype (%),U2OS; [1],1.74% and 3.12%
same,Population Mitochondria Different-Phenotype (%),U2OS; [1],0% and 2.34%
same,Population Mitotic Cells (%),U2OS; [1],33.33% and 62.5%
same,Population Normal (%),U2OS; [1],100%
same,Population Pyknosed Nuclei (%),U2OS; [1],7.07% and 15.48%
same,Population Tubulin-Different-Phenotype (%),U2OS; [1],1.16% and 0.78%
same,Total Cell Count,U2OS; [1],382 and 155
same,Population Apoptotic (%),U2OS; [2],32.65% and 31.25%
same,Population Fragmented Nuclei (%),U2OS; [2],1.78% and 5.19%
same,Population Healthy Nuclei (%),U2OS; [2],87.31% and 74.03%
same,Population Hoechst High Intensity Objects (%),U2OS; [2],0%
same,Population Membrane Permeable-Phenotype (%),U2OS; [2],2.81% and 6.14%
same,Population Mitotic Cells (%),U2OS; [2],67.35% and 68.75%
same,Population Normal (%),U2OS; [2],100%
same,Population Pyknosed Nuclei (%),U2OS; [2],10.91% and 20.78%
same,Population Tubulin-Different-Phenotype (%),U2OS; [2],6.89% and 7.89%
same,Total Cell Count,U2OS; [2],449 and 154
same,Population Apoptotic (%),U2OS; [3],24.39% and 47.37%
same,Population Fragmented Nuclei (%),U2OS; [3],2.34% and 1.57%
same,Population Healthy Nuclei (%),U2OS; [3],89.65% and 88.48%
same,Population Hoechst High Intensity Objects (%),U2OS; [3],0%
same,Population Membrane Permeable-Phenotype (%),U2OS; [3],0.65% and 1.78%
same,Population Mitochondria Different-Phenotype (%),U2OS; [3],0.22% and 4.73%
same,Population Mitotic Cells (%),U2OS; [3],75.61% and 52.63%
same,Population Normal (%),U2OS; [3],100%
